STAT1 inh: inhibitors of IFN-gamma induced STAT1 signaling | NIH 3T3 STAT1-luciferase reporter, luminescence | inhibition, % at 5.5 µM | 200,000 compounds, 0.35% hits;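 active means inhibition above a set limit, the mean inhibition across all tested compounds plus 3 SD, cut at about 34% in these data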;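 further: 0% = IFN-gamma with DMSO and 100% = IFN-gamma with 300 µM nifuroxazide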
Platelet DG rel: platelet dense granule release activity; human platelet-rich plasma, SFLLRN dense granule ATP release, luminescence; inhibition, %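 (compounds screened at 7.5 µM in platelet-rich plasma)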; 300,000 compounds, 0.22% hits; AID 1663;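 active means mean replicate score, as percent of positive control, at or above 50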
STAT3 inh-1: reduces IL-6 driven STAT3 reporter signal; U3A cells, IL-6 STAT3-luciferase reporter, luminescence; host cell line lacks STAT1; 190,000 compounds, 0.89% hits; AID 862; inhibition, % at 5.5 µM;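 active means inhibition above the mean inhibition across all screened compounds plus 3 SD, cut at about 44% in these data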;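 further: 0% = DMSO only wells and 100% = 100 µM nifuroxazide control wells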
PERK inhibitor: inhibitors of human PERK kinase; AID 1416; Q9NZJ5; CHO PERK-DD fusion, SEAP luminescence translation reporter; inhibition, % at 5.6 µM; 220,000 compounds, 0.17% hits;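 active means inhibition above the mean inhibition of all tested compounds plus 3 SD, set separately per screening campaign, cut at about 2.9% in these data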;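 further: PERK kinase domain activated by AP20187 dimerizer at 100 nM; 0% = DMSO with dimerizer and 100% = rapamycin at 8.4 µM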
Target sequence (Q9NZJ5 whole entry, looked up, the tested form may be a part): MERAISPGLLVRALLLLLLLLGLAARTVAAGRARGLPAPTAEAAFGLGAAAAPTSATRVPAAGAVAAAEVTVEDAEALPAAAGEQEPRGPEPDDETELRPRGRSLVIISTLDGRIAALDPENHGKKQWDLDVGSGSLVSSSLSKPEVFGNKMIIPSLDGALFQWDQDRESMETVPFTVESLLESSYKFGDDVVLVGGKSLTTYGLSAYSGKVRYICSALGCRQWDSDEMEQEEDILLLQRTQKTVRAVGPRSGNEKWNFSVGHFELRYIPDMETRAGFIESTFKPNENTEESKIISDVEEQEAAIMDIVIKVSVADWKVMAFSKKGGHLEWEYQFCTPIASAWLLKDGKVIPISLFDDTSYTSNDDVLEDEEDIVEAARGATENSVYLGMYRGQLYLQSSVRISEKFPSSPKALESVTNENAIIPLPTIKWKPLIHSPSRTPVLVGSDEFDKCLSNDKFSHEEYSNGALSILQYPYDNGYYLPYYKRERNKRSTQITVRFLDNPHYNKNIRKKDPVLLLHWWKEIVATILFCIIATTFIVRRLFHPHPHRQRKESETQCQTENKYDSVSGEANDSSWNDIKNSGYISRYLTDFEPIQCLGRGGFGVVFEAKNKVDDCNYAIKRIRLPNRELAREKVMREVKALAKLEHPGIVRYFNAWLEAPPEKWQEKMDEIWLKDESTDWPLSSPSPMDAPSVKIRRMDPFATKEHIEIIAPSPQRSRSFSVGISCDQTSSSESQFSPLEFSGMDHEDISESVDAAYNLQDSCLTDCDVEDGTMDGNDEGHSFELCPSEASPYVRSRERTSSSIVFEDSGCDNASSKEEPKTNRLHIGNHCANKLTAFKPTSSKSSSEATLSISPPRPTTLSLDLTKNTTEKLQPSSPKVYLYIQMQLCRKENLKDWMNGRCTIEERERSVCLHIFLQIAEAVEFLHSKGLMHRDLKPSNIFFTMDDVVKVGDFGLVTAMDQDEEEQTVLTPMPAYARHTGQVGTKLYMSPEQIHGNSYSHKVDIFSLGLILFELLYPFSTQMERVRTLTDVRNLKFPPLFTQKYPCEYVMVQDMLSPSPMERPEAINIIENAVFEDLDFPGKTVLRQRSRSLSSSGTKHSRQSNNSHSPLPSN
STAT3 act: STAT3 signaling activation; U3A cells, IL-6 STAT3-luciferase reporter, luminescence; 100% = signal with IL-6 EC80 alone; activation (% of control), % at 5.6 µM; 190,000 compounds, 0.91% hits;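 active means activation above the screen-wide mean of compound activation plus 3 SD, cut at about 130% in these data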;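 further: 0% = background luminescence of wells with medium and substrate only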
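Test system: STAT3-luciferase reporter U3A cells; Detection: reporter luminescence signal; Times: 1 h compound pre-exposure, 6 h IL-6 stimulation, 37 °C; Benchmarks: IL-6-only high control; Also added: IL-6 stimulus at 33 ng/mL final.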
STAT3 inh-2: STAT3 inhibition, confirmation assay | U3A cells, IL-6 STAT3 luciferase reporter, luminescence; cell line lacks STAT1 | 1,200 compounds, 45% hits | AID 1265 | inhibition, % at 5.7 µM | shares compounds with STAT3 inh-1;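 active means inhibition above the hit cutoff computed for the primary STAT3 screen, cut at about 44% in these data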;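 further: 0% = IL-6 plus DMSO and 100% = IL-6 plus nifuroxazide control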
NFkB inh STAT3ct: counter-screen for STAT3 inhibitors: NF-kappaB inhibition; shares compounds with STAT3 inh-1; AID 1308; inhibition, % at 5.7 µM; 1,200 compounds, 36% hits; HEK293T NF-kB luciferase reporter, TNF-alpha induced;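 active means inhibition above the mean of solvent-only control wells plus 3 SD, cutoff set per campaign, cut at about 13% in these data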;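 further: 0% = TNF-alpha with DMSO and 100% = TNF-alpha with MG high control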
STAT1 inh STAT3c: counter-screen for STAT3 inhibitors: STAT1 inhibition; shares compounds with STAT3 inh-1; NIH 3T3 STAT1-luciferase reporter, IFN-gamma induced, luminescence; inhibition, % at 5.7 µM; 1,200 compounds, 27% hits;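 active means inhibition above the mean plus 3 SD of solvent-only control wells, limit set per screening run, cut at about 16% in these data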;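 further: 0% = DMSO with IFN-gamma and 100% = nifuroxazide control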
Numbers without * were called inactive. In the library only some 1.4% were active in any assay of this set; here they are far more common.

`O=C(NCc1ccccc1)NC(=O)c1ccc(Cl)cc1` gave Platelet DG rel -9.
For CC1(C)Cc2ccccc2-c2nnc(SCC(=O)N3CCN(c4ccccc4)CC3)n21 the results were STAT1 inh 2, Platelet DG rel 2, STAT3 inh-1 44*, PERK inhibitor -1, STAT3 act 67, STAT3 inh-2 20, NFkB inh STAT3ct -2 and STAT1 inh STAT3c -3.
Nc1nc2ccccc2n1C(=O)c1ccc(F)cc1 was read as STAT1 inh 19, Platelet DG rel 12, STAT3 inh-1 68*, PERK inhibitor 0, STAT3 act 45, STAT3 inh-2 39, NFkB inh STAT3ct -3 and STAT1 inh STAT3c -66.
For O=C(O)c1ccc2c(=O)n3c(nc2c1)/C(=C/c1ccccc1Br)CC3 the results were Platelet DG rel 7.
For COCC1CCN(C(=O)c2cc(COc3ccc4ncccc4c3)on2)CC1 the results were STAT1 inh 30, Platelet DG rel 3, STAT3 inh-1 55*, PERK inhibitor 1, STAT3 act 55, STAT3 inh-2 53*, NFkB inh STAT3ct 22* and STAT1 inh STAT3c 23*.
N=c1c2c(n(Cc3ccccc3)c3c1CCC3)CCC2 was read as STAT1 inh 26, Platelet DG rel 1, STAT3 inh-1 49*, PERK inhibitor 1, STAT3 act 62, STAT3 inh-2 35, NFkB inh STAT3ct 2 and STAT1 inh STAT3c 24*.
Cc1ccc(N(C(=O)CCl)C(C(=O)NC2CCCCC2)c2cccnc2)cc1C (stereo not drawn) was read as STAT1 inh 30, Platelet DG rel 1, STAT3 inh-1 70*, PERK inhibitor -1, STAT3 act 41, STAT3 inh-2 102*, NFkB inh STAT3ct 40* and STAT1 inh STAT3c 40*.
For COc1ccc(C(=O)OCC(=O)Nc2sccc2C(N)=O)cc1OC the results were Platelet DG rel 6 and PERK inhibitor 1.
For COc1ccc(C)cc1N(C(=O)c1ccccc1F)c1nc2ccccc2s1 the results were STAT1 inh 2, Platelet DG rel 5, STAT3 inh-1 -28, PERK inhibitor 0 and STAT3 act 124.
CCc1ccc(CN(C)C(=O)CCc2nnc(Cc3cccc(C)c3)o2)nc1 was read as STAT1 inh -6, Platelet DG rel 2, STAT3 inh-1 -5, PERK inhibitor 0 and STAT3 act 106.
Cc1cccc(NC(=O)c2ccc(CN3CCN(Cc4ccccc4)CC3)cc2)c1 was read as STAT1 inh 6, Platelet DG rel -1, STAT3 inh-1 63*, PERK inhibitor -1, STAT3 act 48, STAT3 inh-2 62*, NFkB inh STAT3ct 14* and STAT1 inh STAT3c -7.
Cc1ccc(C2=NN3C(C(=O)c4ccccc4)Oc4ccccc4C3C2)cc1 (stereo not drawn) was read as STAT1 inh 1, Platelet DG rel -1, STAT3 inh-1 -8, PERK inhibitor -1 and STAT3 act 111.
Cc1sc(NC(=O)c2ccco2)c(C(c2cccnc2)N2CCC(C)CC2)c1C (stereo not drawn) was read as STAT1 inh 9, Platelet DG rel 1, STAT3 inh-1 68*, PERK inhibitor -2, STAT3 act 45, STAT3 inh-2 67*, NFkB inh STAT3ct 16* and STAT1 inh STAT3c -1.
For CCOc1ccc(-n2c(-c3ccccc3)c[n+]3c2CCC3)cc1 the results were STAT1 inh 34, Platelet DG rel 0, STAT3 inh-1 71*, PERK inhibitor 1, STAT3 act 43, STAT3 inh-2 59*, NFkB inh STAT3ct 0 and STAT1 inh STAT3c 22*.
Screening Cc1ccc(-c2nnc(SCC(=O)Nc3ccccc3F)o2)cc1 returned STAT1 inh -22, Platelet DG rel 8, STAT3 inh-1 56*, PERK inhibitor 0, STAT3 act 59, STAT3 inh-2 34, NFkB inh STAT3ct -32 and STAT1 inh STAT3c -81.
COc1ccc(-c2csc(N3C(=O)CNC3=S)n2)cc1 was read as STAT1 inh -89, Platelet DG rel -1, STAT3 inh-1 3, PERK inhibitor 1 and STAT3 act 100.
O=C(Nc1ccc(Cc2ccncc2)cc1)c1ccc(S(=O)(=O)N2CCCC2)cc1 was read as STAT1 inh 21, Platelet DG rel 9, STAT3 inh-1 68*, PERK inhibitor 0, STAT3 act 44, STAT3 inh-2 66*, NFkB inh STAT3ct 15* and STAT1 inh STAT3c 15.
Screening COc1cccc(CN(C)C(=O)c2cc(COc3ccc4ncccc4c3)on2)c1 returned STAT1 inh 35*, Platelet DG rel -1, STAT3 inh-1 74*, PERK inhibitor 0, STAT3 act 38, STAT3 inh-2 64*, NFkB inh STAT3ct 18* and STAT1 inh STAT3c 19*.
For N=c1c2c(n(Cc3ccc(Cl)cc3)c3c1CCC3)CCC2 the results were STAT1 inh 23, Platelet DG rel 2, STAT3 inh-1 54*, PERK inhibitor 0, STAT3 act 57, STAT3 inh-2 44*, NFkB inh STAT3ct 4 and STAT1 inh STAT3c 24*.
`Cc1ccc(C)c(N2CCN(CCCNC(=O)Cn3c(=O)c4cccn4c4cccnc43)CC2)c1` gave Platelet DG rel 1.
For Cc1[nH]c2ccccc2c1CCC(N)=O the results were STAT1 inh -7, Platelet DG rel -1, STAT3 inh-1 -2, PERK inhibitor 2 and STAT3 act 105.
CCOc1ccc(NC(=O)CN(C)C(=O)c2ccc(OCC3CCCO3)cc2)cc1OCC (stereo not drawn) was read as Platelet DG rel 3.
For CCOC(=O)c1ccc(NC(=O)c2ccc(CN3CCOCC3)cc2)cc1 the results were STAT1 inh 7, Platelet DG rel 1, STAT3 inh-1 68*, PERK inhibitor 0, STAT3 act 45, STAT3 inh-2 69*, NFkB inh STAT3ct 12 and STAT1 inh STAT3c 7.
O=C(O)c1cc(N=Cc2c(O)c3ccccc3oc2=O)ccc1O was read as Platelet DG rel 6.
Cc1ccn2cc(-c3cc4ccccc4oc3=O)nc2c1 was read as STAT1 inh 26, STAT3 inh-1 75*, PERK inhibitor 0, STAT3 act 38, STAT3 inh-2 44*, NFkB inh STAT3ct 27* and STAT1 inh STAT3c -51.
`Cc1cccc(NC(=O)c2ccoc2C)n1` gave STAT1 inh -4, Platelet DG rel 5, STAT3 inh-1 13, PERK inhibitor 0 and STAT3 act 94.
`CCOC(=O)C1(CCc2ccccc2)CCN(C(=O)c2cc(C)nc(C)n2)CC1` gave STAT1 inh -21, Platelet DG rel 0, STAT3 inh-1 -7, PERK inhibitor 2 and STAT3 act 118.
`Nc1nc2ccccc2n1C(=O)c1cccs1` gave STAT1 inh -12, Platelet DG rel 16, STAT3 inh-1 38, PERK inhibitor -1 and STAT3 act 71.
